Screening results from PubChem.
ABHD5-PLIN5 inh – ABHD5-PLIN5 protein interaction inhibition. Split G. princeps luciferase complementation, luminescence, 4 h. inhibition, % at 4 µM. Q00G26+Q8WTS1. actives 0.78% (n = 360,000);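 active = inhibition above the mean inhibition across every tested compound plus 3 SD, cut at about 22% in these data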
Target sequence (Q00G26 whole entry, looked up): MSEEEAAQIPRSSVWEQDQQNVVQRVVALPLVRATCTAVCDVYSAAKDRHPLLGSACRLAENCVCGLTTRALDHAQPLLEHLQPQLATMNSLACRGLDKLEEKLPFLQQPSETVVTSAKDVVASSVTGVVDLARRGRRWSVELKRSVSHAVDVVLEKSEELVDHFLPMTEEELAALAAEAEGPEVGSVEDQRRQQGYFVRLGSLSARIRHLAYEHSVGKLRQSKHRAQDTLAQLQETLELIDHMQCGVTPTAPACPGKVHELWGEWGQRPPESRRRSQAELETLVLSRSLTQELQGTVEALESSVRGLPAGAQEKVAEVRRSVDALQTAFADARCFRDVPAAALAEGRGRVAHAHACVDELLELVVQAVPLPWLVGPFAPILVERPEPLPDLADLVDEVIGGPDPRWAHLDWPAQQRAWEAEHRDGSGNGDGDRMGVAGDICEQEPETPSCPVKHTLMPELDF
Target sequence (Q8WTS1 whole entry, looked up): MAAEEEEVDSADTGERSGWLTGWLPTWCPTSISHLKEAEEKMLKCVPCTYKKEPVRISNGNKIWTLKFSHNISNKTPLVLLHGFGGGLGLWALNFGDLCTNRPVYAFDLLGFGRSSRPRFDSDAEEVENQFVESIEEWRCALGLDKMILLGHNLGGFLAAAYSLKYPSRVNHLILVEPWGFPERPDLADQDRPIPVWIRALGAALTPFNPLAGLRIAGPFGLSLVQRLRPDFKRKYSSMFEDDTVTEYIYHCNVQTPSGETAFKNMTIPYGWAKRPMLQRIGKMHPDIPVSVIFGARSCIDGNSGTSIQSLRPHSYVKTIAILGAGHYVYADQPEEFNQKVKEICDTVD
Hsp70 act – switches on Hsp70 transcription; HeLa Hsp70 promoter luciferase reporter, luminescence; scaled: vehicle 0, proteasome-inhibitor control 100%; activation, % at 10 µM; actives 0.04% (n = 200,000);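 active = activation above the mean across all tested compounds plus 3 SD, cutoff set per campaign, cut at about 5.5% in these data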
HIF activator – HIF pathway transcriptional activation. activation, % at 7.5 µM (by protocol). AID 1910. U2OS HRE-luciferase reporter, luminescence; normalized: DMSO 0%, desferrioxamine 100%. actives 0.32% (n = 300,000);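 active = mean activation of at least 10% of the iron chelator positive control signal, with at least half of replicates also reaching 10%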
H9c2 TAG inh – triacylglycerol accumulation inhibition; H9c2 cells, Nile Red lipid (TAG) fluorescence; cells loaded with 200 µM oleic acid; inhibition, % at 12.5 µM; actives 0.66% (n = 230,000);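 active = pattern-corrected inhibition of lipid staining of at least 50% with the nuclear-stain viability signal not falling by more than 50%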
FXN GAA850 act – increases GAA850 frataxin promoter reporter activity; HEK293 lucGAA850 FXN promoter luciferase reporter, 24 h; percent of 10 µM SAHA response; activation, % at 6 µM; actives 0.56% (n = 360,000);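 active = activation above the average of all compounds screened plus 3 SD, cutoff fixed separately per campaign, cut at about 7.5% in these data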
Rad51 HR inh – Rad51 (human) homologous recombination inhibition | Q06609 | hRad51 DNA strand exchange, fluorescence dequenching | inhibition, % at 10 µM | actives 0.085% (n = 200,000) | AID 1385;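 active = inhibition above 40% at the single screening dose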
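System: human Rad51 nucleoprotein filaments preassembled on unlabelled ssDNA. Reagent: labelled 47-mer dsDNA for strand exchange. Schedule: 30-min compound preincubation and 15-min exchange, both room temperature. Measured by: FRET fluorescence dequenching, excitation 485 nm, emission 520 nm. Read-out: Fluorescence-based percent inhibition, control- and blank-normalised. Benchmarks: plate controls and plate blanks.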
GAA30 FXN cntr – activates GAA30 frataxin promoter, counter-screen for GAA850 activators. activation, % at 6 µM. actives 66% (n = 1,900). HEK293 lucGAA30 FXN promoter luciferase, 24 h; DMSO = 0%, 5 µM ipriflavone = 100%. shares compounds with FXN GAA850 act. AID 588350;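 active = mean activation above the mean of solvent-only control wells plus 3 SD, cut at about 22% in these data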;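 note: counterscreen of GAA850 promoter hits where activity marks nonselective or luminescence artifacts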
GAA850 confirm – GAA850 FXN promoter activation confirmation; actives 86% (n = 1,900); shares compounds with FXN GAA850 act; AID 588351; activation, % at 6 µM; HEK293 lucGAA850 FXN promoter luciferase reporter, 24 h; 100% = activation by SAHA;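 active = mean activation above a set limit taken from the primary screen, cut at about 8% in these data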
Hits are given with their value; 0 = inactive; - = not tested or not shown. Sampled rows, rich in hits. Any-hit rate of the full collection: about 1.9%.

SMILES	ABHD5-PLIN5 inh	Hsp70 act	HIF activator	H9c2 TAG inh	FXN GAA850 act	Rad51 HR inh	GAA30 FXN cntr	GAA850 confirm
CCOC(=O)c1c(CSc2ccccc2)n(C)c2cc(Br)c(O)c(CN(C)C)c12	0	-	0	0	19	0	0	12
O=C(Nc1ccc(Br)cn1)c1coc(=O)c(Br)c1	0	-	0	0	0	0	-	-
CCN(CC(=O)Nc1ccc(OC)cc1)C(=O)c1ccc2c(c1)NC(=O)C(C)S2 (stereo unspecified)	0	-	0	0	0	-	-	-
CC(C)NC(=O)Nc1cccc2c1O[C@H](CN(C)S(C)(=O)=O)[C@@H](C)CN([C@H](C)CO)C2=O	0	-	-	0	0	-	-	-
N#C/C(=C\c1c(Cl)cccc1Cl)c1nn(-c2ccccc2)c(-n2cccc2)c1C#N	0	-	0	0	0	0	-	-
COc1cccc(NC(=O)N2CCN(S(C)(=O)=O)CC2)c1	0	0	0	0	0	0	-	-
O=C(c1[nH]c(C(F)(F)F)nc1-c1ccccc1)N1CCC(C(O)(c2ccccc2)c2ccccc2)CC1	0	-	-	-	-	-	-	-
CCOc1ccc2c(c1)c1nc3ccccc3nc1n2C	0	-	0	-	7.7	-	74	21
Clc1ccc(C=Cc2ccccn2)c(Cl)c1	0	-	-	0	7.7	-	120	37
Nc1c(C(=O)c2ccc(Br)cc2)oc2ccccc12	0	0	0	-	7.7	0	92.9	34.3
NNc1nc2c(-c3ccc(Cl)cc3)nnn2c2ccccc12	0	0	0	0	8.2	0	129	37
CCn1ncc(CN2CCC(n3nccc3NC(=O)c3ccccc3Cl)CC2)c1C	0	-	-	0	0	-	-	-
Clc1nc(-c2cccnc2)nc2scc(-c3ccccc3)c12	0	0	0	0	8.1	0	97	31
CC(C)N=c1scc(-c2ccco2)n1/N=C/c1ccc(O)c(O)c1	0	0	-	-	12	0	68	42
COc1cc(NC(=O)c2cccs2)c(OC)cc1NC(=O)c1ccco1	0	0	0	-	0	-	-	-
C=CCSc1nnc(-c2cccc3ccccc23)o1	0	-	-	0	0	-	-	-
CCCCOC(=O)Nc1ccc(S(=O)(=O)Nc2onc(C)c2C)cc1	0	-	0	-	0	-	-	-
COc1cc(CNc2ccc3[nH]c(=O)[nH]c3c2)ccc1OCc1ccccc1F	0	-	0	-	7.7	-	33.4	19.7
CCN(C(=O)c1ccco1)c1nc(-c2ccc(OC)cc2)cs1	0	-	0	0	8.3	-	110	37
CCOc1ccc(OCc2cccc(C(=O)N3CCCC3)c2)cc1	0	0	0	-	0	0	-	-
COc1cccc2sc3cc(NCc4ccc(C)o4)ccc3c(=O)c12	0	-	-	0	7.7	-	87.9	34.2
CC(C)c1ccc(NC(=O)c2cccc(Br)c2)cc1	0	0	0	0	8.2	0	110	49
NC(=O)C1CC(=O)N(c2ccc(OCc3ccc(Cl)cc3)cc2)C1 (stereo unspecified)	0	0	0	-	8.3	0	74	25
CN=C1S/C(=C\c2ccc(O)c(OC)c2)C(=O)N1C	0	-	0	0	9.9	-	113	35
CCN(CC)CC(=O)NCC1(c2ccccc2)CCCC1	0	0	0	0	0	0	-	-
SMILES	ABHD5-PLIN5 inh	Hsp70 act	HIF activator	H9c2 TAG inh	FXN GAA850 act	Rad51 HR inh	GAA30 FXN cntr	GAA850 confirm
C/C(=N/NC(=O)c1ccc(Br)o1)C(C)C	0	0	0	-	9.1	0	0	0
O=C(Nc1ccc(Br)cc1Cl)c1ccc2c(=O)n3c(nc2c1)CCC3	0	-	0	0	7.9	-	87.5	23.4
CC(=O)N(C)c1ccc(OCC(O)Cn2c3ccc(Cl)cc3c3cc(Cl)ccc32)cc1 (stereo unspecified)	0	0	0	0	10	0	0	11
O=C(CCS(=O)(=O)c1ccccc1)N(CCCN1CCOCC1)c1nc2ccc(F)cc2s1	0	-	0	0	15	-	105	66
COC(=O)c1sc(-c2ccccc2)cc1NC(=O)c1ccccc1	0	0	0	0	0	0	-	-
Cc1nc(-c2nc(-c3c(C(=O)NN)noc3C)cs2)cs1	0	0	0	-	8.3	0	88	27
CCOC(=O)c1c(CSc2ccc(C)cc2)n(C)c2cc(Br)c(O)c(CN(C)C)c12	0	0	0	0	11	-	0	15
CC[C@@]1(C(=O)OC)N[C@H](CN(C)C(=O)Nc2ccc(C(F)(F)F)cc2)[C@@H]2C(=O)N(Cc3ccccc3)C(=O)[C@@H]21	0	-	-	0	8.9	-	27	11
Cc1ncc(CO)c(/C=N/NC(=S)Nc2ccc(F)cc2)c1O	0	0	0	0	0	-	-	-
O=C(CCn1c(=S)[nH]c2cc3c(cc2c1=O)OCO3)NCc1ccccc1Cl	0	-	0	-	0	-	-	-
Cc1nc(Nc2ccccc2Cl)sc1C(=O)Nc1ccccc1	0	0	0	-	16	0	67	21
Oc1ccc(/C=N/N=C/c2ccc(O)c(O)c2)cc1O	0	-	0	0	8.2	-	32.7	16.1
Cc1ccc(S(=O)(=O)N2CCN(C(=O)NCc3ccc(F)cc3)CC2)c(C)c1	0	-	0	-	0	-	-	-
CC1CC(C)CN(C(=O)c2cc3cc(Br)cc(Br)c3o2)C1 (stereo unspecified)	0	0	0	0	10	0	62	26
O=C(OC(C(=O)Nc1ccc(Cl)cc1C(F)(F)F)c1ccccc1)c1c(Cl)cccc1Cl (stereo unspecified)	0	0	0	-	11	-	0	11
O=C(NCCCn1ccnc1)c1cc2cc([N+](=O)[O-])ccc2oc1=O	0	0	0	-	11.9	0	0	0
CCCCNC(=O)c1cc(-c2ccc(F)cc2)on1	0	0	41	-	32	0	166	79
Nc1nc2sc3c(c2c(=O)s1)CCCC3	0	0	0	-	8.2	0	70	28
Fc1ccc(/C=C2\CCCC3=C2NC(=S)NC3c2ccc(F)cc2)cc1 (stereo unspecified)	-	0	-	-	-	0	-	-
Nc1ccc(-c2nc3ncccc3o2)c(Cl)c1	0	0	0	0	8.7	0	108	41
Cn1c(=O)c(/C=C/c2ccccc2)nc2ccccc21	0	0	0	0	8.1	0	127	50
CC(C)C[C@@H]1COc2cc(N(C)CCO)ccc2S(=O)(=O)N1	0	-	-	-	-	-	-	-
N#C/C(=C/c1ccc(N2CCCCC2)o1)C(=O)Nc1ccc(Cl)cc1	0	0	0	-	0	0	-	-
CCOC(=O)c1ccc(NC(=O)c2ccc(NS(C)(=O)=O)cc2)cc1	0	0	0	-	0	0	-	-
O=C(NCc1cccs1)c1cc(-c2ccc(O)cc2)on1	0	-	0	0	8.9	0	103	32
CCOC(=O)/C(C#N)=C/Nc1ccccc1OC	0	0	0	0	8.0	0	92	29
